From ChEMBL document CHEMBL1129618, “(+/-)-3-[4'-(N,N-dimethylamino)cinnamyl]benzazepine analogs: novel dopamine D1 receptor antagonists” (J Med Chem, 1996)
Each block holds one compound with its values, some of them ahead of it.

Experiments:
[1] = target: D(2) dopamine receptor (Rattus norvegicus, UniProt P61169); assay: Affinity for Dopamine receptor D2 binding measured by sulpiride […] to rat striatal membrane; set-up: species or system Striatum
How it was run: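 Competition binding against [³H]sulpiride at D2 sites in rat striatal (caudate putamen) membranes. Ki values are means ± SEM of at least three determinations, each run in triplicate.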

[2] = target: T1, D(1A) dopamine receptor (Rattus norvegicus, UniProt P18901); assay: Dopamine receptor D1 antagonistic activity as ability to block dopamine-stimulated adenylate cyclase in rat caudate; type: functional
[3] = target: T1, D(1A) dopamine receptor; assay: Affinity for Dopamine receptor D1 binding measured by competition against [3H]-SCH- 23390 to rat striatal membrane; set-up: species or system Striatum
How it was run: (§1)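 Competition binding against [³H]SCH 23390 at D1 sites in rat striatal (caudate putamen) membranes. Ki values are means ± SEM of at least three determinations, each run in triplicate.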

[4] = target: T1, D(1A) dopamine receptor; assay: Affinity for dopamine receptor D1 binding measured by competition against [3H]-SCH- 23390 to rat striatal membrane; set-up: species or system Striatum; how it was run: as §1

T1 sequence (P18901 whole entry): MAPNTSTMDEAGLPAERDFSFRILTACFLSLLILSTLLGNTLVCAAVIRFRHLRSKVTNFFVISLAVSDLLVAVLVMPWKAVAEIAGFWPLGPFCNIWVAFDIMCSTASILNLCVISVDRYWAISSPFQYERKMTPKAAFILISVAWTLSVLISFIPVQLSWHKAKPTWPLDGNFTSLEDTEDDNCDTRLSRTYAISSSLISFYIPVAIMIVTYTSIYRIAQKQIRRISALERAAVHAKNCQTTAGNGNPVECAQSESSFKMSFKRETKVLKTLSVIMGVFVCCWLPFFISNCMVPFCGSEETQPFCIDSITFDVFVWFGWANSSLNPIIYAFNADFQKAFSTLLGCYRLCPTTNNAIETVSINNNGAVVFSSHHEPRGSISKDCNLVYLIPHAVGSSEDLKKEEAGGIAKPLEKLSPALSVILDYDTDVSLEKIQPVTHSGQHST
Chain of D(2) dopamine receptor (P61169 whole entry): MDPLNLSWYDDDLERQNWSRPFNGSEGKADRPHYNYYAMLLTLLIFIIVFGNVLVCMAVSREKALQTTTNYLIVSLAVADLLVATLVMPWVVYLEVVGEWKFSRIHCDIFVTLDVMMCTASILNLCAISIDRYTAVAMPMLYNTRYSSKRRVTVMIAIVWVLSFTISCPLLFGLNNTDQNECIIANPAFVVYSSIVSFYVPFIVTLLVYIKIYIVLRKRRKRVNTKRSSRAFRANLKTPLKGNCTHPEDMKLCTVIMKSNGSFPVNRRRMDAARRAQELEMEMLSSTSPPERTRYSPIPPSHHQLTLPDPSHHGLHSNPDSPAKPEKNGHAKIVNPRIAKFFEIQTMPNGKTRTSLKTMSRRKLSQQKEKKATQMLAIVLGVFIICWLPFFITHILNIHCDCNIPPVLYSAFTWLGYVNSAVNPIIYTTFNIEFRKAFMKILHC

SMILES: CN(C)CCCCCCN1CCc2cc(Cl)c(O)cc2C(c2ccccc2)C1 (stereo unspecified)
Ki ([1]; read-out: Ki): 4.13 µM
Ki [2]: 0.021 µM

SMILES: CN(C)CCCCN1CCc2cc(Cl)c(O)cc2C(c2ccccc2)C1 (stereo unspecified)
Ki ([1]; read-out: Ki): 3.45 µM

SMILES: CN(C)c1ccc(CCN2CCc3cc(Cl)c(O)cc3C(c3ccccc3)C2)cc1 (stereo unspecified)
Ki [3]: 0.0884 µM

SMILES: CN(C)c1ccc(/C=C/CN2CCc3cc(Br)c(O)cc3C(c3ccccc3)C2)cc1 (stereo unspecified)
Ki [4]: 0.12 µM
Ki ([1]; read-out: Ki): 0.858 µM

Further lines, results first:

Ki ([1]; read-out: Ki): 2 µM
SMILES: COc1cc2c(cc1Br)CCN(C/C=C/c1ccc(N(C)C)cc1)CC2c1ccccc1 (stereo unspecified)

Ki ([1]; read-out: Ki): 0.345 µM
Ki [2]: 0.0184 µM
SMILES: CN(C)c1ccc(/C=C/CN2CCc3cc(Cl)c(O)cc3C(c3ccccc3)C2)cc1 (stereo unspecified)

Ki [4]: 0.209 µM
Ki [1]: Insoluble
SMILES: Oc1cc2c(cc1Br)CCN(C/C=C/c1ccccc1)CC2c1ccccc1 (stereo unspecified)
